Measured values reported in ChEMBL document CHEMBL1138580, “Natural polyprenylated benzophenones inhibiting cysteine and serine proteases” (Eur J Med Chem, 2009).
Active and inactive are the calls of the source. The calls are words filed in the database; no cut-off is given here.

How the values were obtained:
Cathepsin B = Cathepsin B (Homo sapiens, UniProt P07858); experiment: Inhibition of cathepsin B by spectrofluorimetry
Procedure, shortened: (§1)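 Enzyme (papain and CatB DTT 10 mM-activated; trypsin not) incubated 5 min at 25 °C with DMSO-dissolved inhibitor, five concentrations; Z-FR-AMC started reaction, AMC ex 380/em 460 nm. Papain: phosphate 50 mM pH 6.8, EDTA 1.0 mM, 7.8 nM. CatB: Tris–HCl 50 mM pH 7.5, EDTA 5 mM, 1.0 nM. Trypsin: Tris–HCl pH 7.5, CaCl2 10 mM, 56.1 nM. IC50 from time-course dose–response; triplicate.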

Papain (Carica papaya) [1] = biological target: T1, Papain (Carica papaya) (UniProt P00784); details: 0.2 uM
T1 sequence (whole entry): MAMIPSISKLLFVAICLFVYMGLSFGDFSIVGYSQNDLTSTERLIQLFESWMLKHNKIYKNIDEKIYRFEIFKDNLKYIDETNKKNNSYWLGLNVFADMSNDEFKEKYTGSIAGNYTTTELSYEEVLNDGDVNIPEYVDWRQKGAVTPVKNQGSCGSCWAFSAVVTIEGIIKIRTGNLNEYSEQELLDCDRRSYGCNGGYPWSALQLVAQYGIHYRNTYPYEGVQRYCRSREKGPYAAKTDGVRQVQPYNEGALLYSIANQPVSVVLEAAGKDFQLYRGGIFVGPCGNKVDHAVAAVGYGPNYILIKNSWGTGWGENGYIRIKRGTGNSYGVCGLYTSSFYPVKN

Papain = biological target: T2, Papain (Carica papaya, UniProt P00784); experiment: Inhibition of Carica papaya papain by spectrofluorimetry; procedure, shortened: as §1
T2 sequence (P00784 whole entry): T1 sequence (whole entry)

Papain (Carica papaya) [2] = biological target: T1, Papain (Carica papaya); details: 0.5 uM
[3] = Inhibition of trypsin by spectrofluorimetry
Papain (Carica papaya) [4] = biological target: T1, Papain (Carica papaya); experiment: Inhibition of Carica papaya papain at 50 uM preincubated for 5 mins before addition of increasing concentration of substrate Z-FR-AMC
[5] = Inhibition of trypsin at 50 uM preincubated for 5 mins before addition of increasing concentration of substrate Z-FR-AMC
Papain (Carica papaya) [6] = biological target: T1, Papain (Carica papaya); experiment: Inhibition of Carica papaya papain at 50 uM preincubated before DTT addition by fluorescence measurement
Papain (Carica papaya) [7] = biological target: T1, Papain (Carica papaya); experiment: Inhibition of Carica papaya papain assessed as residual enzyme activity at 9 uM after 30 mins
[8] = Inhibition of trypsin assessed as residual enzyme activity at 10 uM after 30 mins
Cathepsin G = biological target: T3, Cathepsin G (Homo sapiens, UniProt P08311); experiment: Inhibition of cathepsin G by spectrofluorimetry
T3 sequence (P08311 whole entry): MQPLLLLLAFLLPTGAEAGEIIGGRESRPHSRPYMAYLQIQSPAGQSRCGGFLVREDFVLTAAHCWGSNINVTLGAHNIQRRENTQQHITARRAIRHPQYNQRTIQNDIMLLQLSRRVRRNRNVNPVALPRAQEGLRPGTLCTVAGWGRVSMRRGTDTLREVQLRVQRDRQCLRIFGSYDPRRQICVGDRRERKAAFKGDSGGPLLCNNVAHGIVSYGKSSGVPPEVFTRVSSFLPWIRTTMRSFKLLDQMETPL

Compound | IC50 (Cathepsin B) | inhibition (Papain (Carica papaya) [1]) | IC50 (Papain) | inhibition (Papain (Carica papaya) [2]) | IC50 [3] | inhibition (Papain (Carica papaya) [4]) | inhibition [5] | inhibition (Papain (Carica papaya) [6]) | inhibition (Papain (Carica papaya) [7]) | inhibition [8] | IC50 (Cathepsin G)
CC(=O)N[C@@H](CC(C)C)C(=O)N[C@@H](CC(C)C)C(=O)N[C@H](C=O)CCCNC(=N)N [LEUPEPTIN] | 0.047 µM |  |  |  |  |  |  |  |  |  | 
CC(C)C[C@H](NC(=O)[C@H]1O[C@@H]1C(=O)O)C(=O)NCCCCN=C(N)N [E-64] |  | Active | 0.047 µM | Active |  |  |  |  |  |  | 
O=C(c1ccccc1)c1ccccc1 [BENZOPHENONE] | 289 µM |  | 3460 µM |  | 3470 µM | inactive | inactive | inactive |  |  | 
CC(C)=CC[C@H]1C[C@@]2(CC=C(C)C)C(=O)C(C(=O)c3ccccc3)=C(O)[C@H](C2=O)C1(C)C [GARCINIAPHENONE] | 103 µM |  | 131 µM |  | 104 µM | inactive | inactive | inactive | Active | Active | 
CC(C)=CCC[C@]1(C)[C@@H](CC=C(C)C)C[C@]2(CC=C(C)C)C(=O)[C@@]1(CC=C(C)C)C(=O)C(C(=O)c1ccc(O)c(O)c1)=C2O [GUTTIFERONE A] | 2.1 µM |  | 1.9 µM |  |  | Active |  | Active | Active |  | 2.7 µM
O=C(c1ccccc1O)c1ccc(O)cc1O | 198 µM |  | 693 µM |  | 301 µM | inactive | inactive | inactive |  |  | 
